# Assay results taken from ChEMBL document CHEMBL5236545, “Discovery of Potent and Brain-Penetrant Tau Tubulin Kinase 1 (TTBK1) Inhibitors that Lower Tau Phosphorylation In Vivo” (J Med Chem, 2021).
# Legend:
# [1] = Intrinsic clearance in rat liver microsomes at 1 uM incubated upto 40 mins; assay type: ADME, Microsome; conditions: read-out: CLH
# [2] = Intrinsic clearance in human liver microsomes at 1 uM incubated upto 40 mins; assay type: ADME, Microsome; conditions: read-out: CLH
# [3] = Stability of the compound at pH 7.4 by UHPLC-MS/MS analysis; assay type: physicochemical; conditions: buffer
# [4] = Dissociation constant, pKa of compound; assay type: physicochemical
# [5] = Half life in rat at 1 mg/kg,iv administered for 4 hrs; assay type: ADME, organism-based; conditions: in vivo
# [6] = Solubility of compound; assay type: physicochemical
# [7] = Volume of distribution at steady state in rat at 1 mg/kg,iv administered for 4 hrs; assay type: ADME, organism-based; conditions: in vivo, read-out: Vdss
# [8] = Clearance in rat at 1 mg/kg,iv administered for 4 hrs; assay type: ADME, organism-based; conditions: in vivo
# [9] = Unbound brain-to-plasma concentration ratio in rat at 1 mg/kg,iv administered for 4 hrs; assay type: ADME, organism-based; conditions: brain and plasma (unbound), read-out: K(p,uu,brain)
# [10] = Half life in mouse at 1 mg/kg,iv administered for 4 hrs; assay type: ADME, organism-based; conditions: in vivo
# [11] = Drug concentration in rat brain at 80 mg/kg,ip administered for 24 hr by LC-MS/MS analysis; assay type: ADME, organism-based; conditions: in vivo
# Outline: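 Post-natal day 10 rats given 80 mg/kg I.P.; groups sacrificed 0.5−24 h after dosing. Cortical samples from each hemisphere taken for brain drug concentration and tau phosphorylation.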
# [12] = Volume of distribution at steady state in mouse at 1 mg/kg,iv administered for 4 hrs; assay type: ADME, organism-based; conditions: in vivo, read-out: Vdss
# [13] = Clearance in mouse at 1 mg/kg,iv administered for 4 hrs; assay type: ADME, organism-based; conditions: in vivo
smiles,measurement,setting,value
CC(C)(O)C#Cc1cc2c(cn1)c(C1CC1)cn2-c1ccnc(N)n1,CLint scaled at 1 µM,[1],374 mL/min/kg
same,CLint scaled at 1 µM,[2],10 mL/min/kg
CN1CCC[C@@H](c2cn(-c3ccnc(N)n3)c3cc(C#CC(C)(C)O)ncc23)C1,CLint scaled at 1 µM,[1],< 11 mL/min/kg
same,CLint scaled at 1 µM,[2],< 5 mL/min/kg
same,Stability,[3],99.3%
CC(C)(O)C#Cc1cc2c(cn1)CCN2c1ccnc(N)n1,CLint scaled at 1 µM,[1],24 mL/min/kg
same,pKa,[4],7.4
same,CLint scaled at 1 µM,[2],< 5 mL/min/kg
same,Stability,[3],82.7%
CC[C@](C)(O)C#Cc1cc2c(cn1)cnn2-c1ccnc(N)n1,CLint scaled at 1 µM,[1],36 mL/min/kg
same,half-life,[5],4.3 h
same,solubility,[6],46 µg/mL
same,CLint scaled at 1 µM,[2],< 5 mL/min/kg
same,Stability,[3],99.9%
same,Vd,[7],2.48 L/kg
same,clearance,[8],17 mL/min/kg
same,Kp uu at 4 h,[9],0.08
CC(C)(O)C#Cc1cc2c(ccn2-c2ccnc(N)n2)cc1F,CLint scaled at 1 µM,[1],69 mL/min/kg
same,CLint scaled at 1 µM,[2],21 mL/min/kg
same,Stability,[3],100%
CC(C)(O)C#Cc1cc2c(cn1)cnn2-c1ccnc(N)n1,CLint scaled at 1 µM,[1],27 mL/min/kg
same,pKa,[4],4.9
same,CLint scaled at 1 µM,[2],< 5 mL/min/kg
CC(C)(O)C#Cc1cc2c(cn1)c(C1CCOCC1)cn2-c1ccnc(N)n1,CLint scaled at 1 µM,[1],38 mL/min/kg
same,CLint scaled at 1 µM,[2],6 mL/min/kg
CC[C@](C)(O)C#Cc1cc2c(ccn2-c2cc(OC)nc(N)n2)cn1,CLint scaled at 1 µM,[1],219 mL/min/kg
same,half-life,[5],3.6 h
same,half-life,[10],6 min
same,Drug uptake,[11],Not Active
same,solubility,[6],45 µg/mL
same,Vd,[12],0.474 L/kg
same,CLint scaled at 1 µM,[2],16 mL/min/kg
same,clearance,[13],67 mL/min/kg
same,Vd,[7],4.87 L/kg
same,clearance,[8],62 mL/min/kg
same,Kp uu at 4 h,[9],0.32
COc1cc2ccn(-c3ccnc(N)n3)c2cc1C#CC(C)(C)O,CLint scaled at 1 µM,[1],56 mL/min/kg
same,CLint scaled at 1 µM,[2],31 mL/min/kg
CC(C)(O)C#Cc1cc2c(ccn2-c2ccnc(N)n2)cn1,CLint scaled at 1 µM,[1],42 mL/min/kg
same,pKa,[4],5.7
same,CLint scaled at 1 µM,[2],19 mL/min/kg
CC[C@](C)(O)C#Cc1cc2c(ccn2-c2ccnc(N)n2)cn1,CLint scaled at 1 µM,[1],155 mL/min/kg
same,half-life,[5],3.6 h
same,solubility,[6],44 µg/mL
same,CLint scaled at 1 µM,[2],11 mL/min/kg
same,Stability,[3],99.7%
same,Vd,[7],2.17 L/kg
same,clearance,[8],64 mL/min/kg
same,Kp uu at 4 h,[9],0.1
COc1nc(C#CC(C)(C)O)cc2c1ccn2-c1ccnc(N)n1,CLint scaled at 1 µM,[1],62 mL/min/kg
same,CLint scaled at 1 µM,[2],10 mL/min/kg
Cn1nc(-c2ccnc(N)n2)c2cc(C#CC(C)(C)O)ccc21,Stability,[3],100%
CC(C)(O)C#Cc1cc2c(ccn2-c2ccnc(N)n2)c(N2CCOCC2)n1,CLint scaled at 1 µM,[1],42 mL/min/kg
same,CLint scaled at 1 µM,[2],< 5 mL/min/kg
